# “And” between values parts separate entries of the source, which are not always exact repeats. Identical values can stand only once.
# Tests used:
# [1] = target: T1, Hemoglobin HbA (Homo sapiens) (UniProt P69905+P68871); assay: Oxygen pressure at which hemoglobin is 50% saturated with oxygen in the presence of the effector.; assay type: functional
# How it was run: (§1)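 Purified stripped human adult Hb in 50 mM bis-Tris, 100 mM NaCl, pH 7.2, at 60-70 µM heme, with effector at 0.5 mM. Catalase and EDTA were added, and the sample was saturated with carbogen. The curve was recorded on a Hemox analyzer as O₂ pressure was lowered over 45-60 min, with saturation read at 577/586.2 nm. P50 came from linear regression of 40-60% saturation points. Single runs, each with its own no-effector control.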
# [2] = target: T1, Hemoglobin HbA (Homo sapiens); assay: Ratio of P50e to P50c (P50 control value with no effector present, 5 mmHg); assay type: functional; how it was run: as §1
# [3] = Hill coefficient at 50% saturation in the presence of effector
# Homo sapiens [4] = organism: Homo sapiens; assay: P50C is the control value in whole blood in experiment.; assay type: functional
# How it was run: (§2)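 Heparinized whole blood from healthy volunteers, kept on ice, was given the effector sodium salt from a 200 mM DMSO stock to 5.0 mM final. It was tonometered about 10-12 min at 37 °C and equilibrated at 20%, 40% and 60% O₂. pH, pCO₂, pO₂ and sO₂ were read by blood gas analyzer and co-oximeter, at least in duplicate. ΔP50 = P50e − P50c.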
# Homo sapiens [5] = organism: Homo sapiens; assay: P50e is the value in the presence of the effector in whole blood in experiment 1 (in vitro); assay type: functional; how it was run: as §2
# Homo sapiens [6] = organism: Homo sapiens; assay: P50e is the value in the presence of the effector in whole blood in experiment 2 (in vitro); assay type: functional; how it was run: as §2
# [7] = The difference between P50e and P50c tested.; assay type: functional; how it was run: as §2
# T1 sequence (P68871 2-147 partner limits assumed): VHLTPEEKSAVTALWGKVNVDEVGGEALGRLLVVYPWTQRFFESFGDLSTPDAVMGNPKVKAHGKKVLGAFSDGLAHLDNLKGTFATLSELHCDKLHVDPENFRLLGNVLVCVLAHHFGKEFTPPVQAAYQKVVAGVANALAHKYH
# T1 sequence (P69905 2-142 limits assumed): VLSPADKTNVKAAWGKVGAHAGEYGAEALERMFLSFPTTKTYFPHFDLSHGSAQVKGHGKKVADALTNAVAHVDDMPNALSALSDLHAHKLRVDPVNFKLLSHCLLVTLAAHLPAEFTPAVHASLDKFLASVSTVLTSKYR
SMILES,P50e [1],P50e/P50c [2],Hill coefficient (n50) [3],P50c (Homo sapiens [4]),P50e (Homo sapiens [5]),P50e (Homo sapiens [6]),ΔP50 (P50e minus P50c) [7],P50C (Homo sapiens [4])
CCCCC(Oc1ccc(CC(=O)Nc2cc(C)cc(C)c2)cc1)C(=O)O (stereo unspecified),17 mmHg,3.4,2.5,–,–,–,–,–
Cc1cc(C)cc(NC(=O)Cc2ccc(OC3(C(=O)O)CCOC3C)cc2)c1 (stereo unspecified),7.6 mmHg,1.5,2.4,–,–,–,–,–
CC(Oc1ccc(CC(=O)Nc2ccc3c(c2)CCC3)cc1)C(=O)O (stereo unspecified),6.3 mmHg,1.3,2.7,–,–,–,–,–
CCC(C)(Oc1ccc(CC(=O)Nc2cc(C)cc(C)c2)cc1)C(=O)O (stereo in doubt; (-)-10),10.5 mmHg,2.1,2.3,–,–,–,–,–
Cc1cc(C)cc(NC(=O)Cc2ccc(O[C@]3(C(=O)O)CCO[C@H]3C)cc2)c1,9.3 mmHg,1.9,2.6,–,–,–,–,–
"CCC(Oc1ccc(CC(=O)Nc2cc(C)cc(C)c2)cc1)C(=O)O (single isomer, unassigned; (-))",9.8 mmHg,2,2.8,–,–,–,–,–
Cc1cc(C)cc(NC(=O)Cc2ccc(OC3(C(=O)O)CCC(C)C3)cc2)c1 (stereo unspecified),12.9 mmHg,2.6,2.5,–,–,–,–,–
"Cc1cc(C)cc(NC(=O)Cc2ccc(OC(C)C(=O)O)cc2)c1 (single isomer, unassigned; (+)) [listing 1 of 2 here]",–,–,–,27.3 mmHg,47.4 mmHg,48.7 mmHg,–,–
Cc1cc(Cl)cc(NC(=O)Cc2ccc(OC(C)C(=O)O)cc2)c1 (stereo unspecified),9.4 mmHg,1.9,2.6,–,–,–,–,–
"Cc1cc(C)cc(NC(=O)Cc2ccc(OC(C)C(=O)O)cc2)c1 (single isomer, unassigned; (-)) [listing 1 of 2 here]",–,–,–,27.8 mmHg,39.7 mmHg,40.5 mmHg,–,–
Cc1cc(C)cc(NC(=O)Cc2ccc(OC(C)(C)C(=O)O)cc2)c1 [EFAPROXIRAL],23.4 mmHg,4.7,2.3 and 1.47,29.8 mmHg,76.5 mmHg,73.4 mmHg,45.2 mmHg,–
Cc1cc(C)cc(NC(=O)Cc2ccc(O[C@]3(C(=O)O)CCC[C@H]3C)cc2)c1,30.7 mmHg,6.1,2.4 and 1.6,27.9 mmHg,78.5 mmHg,72.5 mmHg,47.6 mmHg,–
Cc1cc(C)cc(NC(=O)Cc2ccc(OC3(C(=O)O)CCCC(C)C3)cc2)c1 (stereo unspecified),10.3 mmHg,2.1,2.5,–,–,–,–,–
"CCC(C)(Oc1ccc(CC(=O)Nc2cc(C)cc(C)c2)cc1)C(=O)O (single isomer, unassigned; (+))",17.4 mmHg,3.5,2.4,–,–,–,–,–
Cc1cc(C)cc(NC(=O)Cc2ccc(OC(F)C(=O)O)cc2)c1 (stereo unspecified),5.9 mmHg,1.2,2.5,–,–,–,–,–
Cc1cc(C)cc(NC(=O)Cc2ccc(OC3(C(=O)O)CCCC3C)cc2)c1 (racemic),21.6 mmHg,4.3,2.3 and 1.6,26.5 mmHg,66 mmHg,67.2 mmHg,40.1 mmHg,–
CC1CCC(Oc2ccc(CC(=O)Nc3ccc4c(c3)CCC4)cc2)(C(=O)O)C1 (stereo unspecified),12.7 mmHg,2.5,2.6,–,–,–,–,–
CCC(C)(Oc1ccc(CC(=O)Nc2cc(C)cc(Cl)c2)cc1)C(=O)O (stereo unspecified),16.6 mmHg,3.3,2.5,–,–,–,–,–
CC1CCCC1(Oc1ccc(CC(=O)Nc2ccc3c(c2)CCC3)cc1)C(=O)O (stereo unspecified),13.8 mmHg,2.8,2.6,–,–,–,–,–
"CCC(Oc1ccc(CC(=O)Nc2cc(C)cc(C)c2)cc1)C(=O)O (single isomer, unassigned; (+))",18 mmHg,3.6,2.7,–,–,–,–,–

SMILES,P50e [1],P50e/P50c [2],Hill coefficient (n50) [3],P50c (Homo sapiens [4]),P50e (Homo sapiens [5]),P50e (Homo sapiens [6]),ΔP50 (P50e minus P50c) [7],P50C (Homo sapiens [4])
CCC(Oc1ccc(CC(=O)Nc2cc(C)cc(Cl)c2)cc1)C(=O)O (stereo unspecified),13.1 mmHg,2.6,2.6,–,–,–,–,–
Cc1cc(C)cc(NC(=O)Cc2ccc(OC3(C(=O)O)CCOCC3)cc2)c1,7.6 mmHg,1.5,2.4,–,–,–,–,–
Cc1cc(Cl)cc(NC(=O)Cc2ccc(OC3(C(=O)O)CCC(C)C3)cc2)c1 (stereo unspecified),14 mmHg,2.8,2.4,–,–,–,–,–
Cc1cc(C)cc(NC(=O)Cc2ccc(OC(C)C(=O)O)cc2)c1 (racemic) [listing 1 of 2 here],9.3 mmHg,1.9,2.6 and 2,–,–,–,18.2 mmHg,–
Cc1cc(C)cc(NC(=O)Cc2ccc(O[C@@]3(C(=O)O)CCO[C@@H]3C)cc2)c1,7.7 mmHg,1.5,2.8,–,–,–,–,–
Cc1cc(Cl)cc(NC(=O)Cc2ccc(OC3(C(=O)O)CCCC3C)cc2)c1 (stereo unspecified),21.9 mmHg,4.4,2.4,–,–,–,–,–
CC(C)(Oc1ccc(CC(=O)Nc2ccc3c(c2)CCC3)cc1)C(=O)O,15.3 mmHg,3,2.6,–,–,–,–,–
CCC(C)(Oc1ccc(CC(=O)Nc2ccc3c(c2)CCC3)cc1)C(=O)O (stereo unspecified),10.6 mmHg,2.1,2.3,–,–,–,–,–
Cc1cc(C)cc(NC(=O)Cc2ccc(OC(C)C(=O)O)cc2)c1 (racemic) [listing 2 of 2 here],–,–,–,27.2 mmHg,47.2 mmHg,43.5 mmHg,–,–
CCCC(Oc1ccc(CC(=O)Nc2cc(C)cc(C)c2)cc1)C(=O)O (stereo unspecified),16.1 mmHg,3.2,2.5,–,–,–,–,–
CCC(Oc1ccc(CC(=O)Nc2cc(C)cc(C)c2)cc1)C(=O)O (stereo in doubt; 32),13 mmHg,2.6,2.7,–,–,–,–,–
CCCC(C)(Oc1ccc(CC(=O)Nc2cc(C)cc(C)c2)cc1)C(=O)O (stereo unspecified),11.7 mmHg,2.3,2.7,–,–,–,–,–
"Cc1cc(C)cc(NC(=O)Cc2ccc(OC(C)C(=O)O)cc2)c1 (single isomer, unassigned; (-)) [listing 2 of 2 here]",6.6 mmHg,1.3,2.5 and 2.2,–,–,–,12.3 mmHg,–
COCC(C)(Oc1ccc(CC(=O)Nc2cc(C)cc(C)c2)cc1)C(=O)O (stereo unspecified),8.4 mmHg,1.7,2.4,–,–,–,–,–
Cc1cc(C)cc(NC(=O)Cc2ccc(OC3(C(=O)O)CCCC3)cc2)c1,25.7 mmHg,5.1,2.4 and 1.66,–,74.7 mmHg,67.7 mmHg,42.3 mmHg,28.9 mmHg
CCC(C)(Oc1ccc(CC(=O)Nc2cc(C)cc(C)c2)cc1)C(=O)O (stereo in doubt; 10),13.3 mmHg,2.7,2.4,–,–,–,–,–
Cc1cc(Cl)cc(NC(=O)Cc2ccc(OC(C)(C)C(=O)O)cc2)c1,21 mmHg,4.4,2.4,–,–,–,–,–
CCC(Oc1ccc(CC(=O)Nc2ccc3c(c2)CCC3)cc1)C(=O)O (stereo unspecified),9.1 mmHg,1.8,2.6,–,–,–,–,–
"Cc1cc(C)cc(NC(=O)Cc2ccc(OC(C)C(=O)O)cc2)c1 (single isomer, unassigned; (+)) [listing 2 of 2 here]",9.8 mmHg,2,2.6 and 1.9,–,–,–,20.7 mmHg,–

# From ChEMBL document CHEMBL1132954, “Synthesis and structure-activity relationships of chiral allosteric modifiers of hemoglobin” (2000)
